# RBBP9 inh: human RBBP9 inhibitors, primary screen, biochemical, fluorescence polarization, FP-Rh probe, HTS | Serine hydrolase RBBP9 (Homo sapiens), O75884 | recombinant RBBP9 | inhibition, % at 7.94 µM | 220,000 compounds, 0.2% hits;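 active = inhibition above the campaign mean of all tested compounds plus 3 SD, cut at about 14% in these data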
# Target sequence (O75884 whole entry, looked up): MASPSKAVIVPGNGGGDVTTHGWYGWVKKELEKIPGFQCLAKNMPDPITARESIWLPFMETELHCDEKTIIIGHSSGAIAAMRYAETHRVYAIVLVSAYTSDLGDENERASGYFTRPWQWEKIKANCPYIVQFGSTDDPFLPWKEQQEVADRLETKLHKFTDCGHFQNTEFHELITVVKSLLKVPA
#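 Controls: DMSO-treated enzyme wells and wells lacking RBBP9 | Material: RBBP9 protein | Technique: Fluorescence polarization | Replication: Single well per compound, no replicates | Buffer or medium: Tris-NaCl-Pluronic buffer, pH 8.0 | Timing: 30 min compound preincubation, 45 min probe labeling, 25 °C | Read-out basis: Percent inhibition from mP, scaled between DMSO and no-protein wells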
# Pf gamet viab: late stage P. falciparum gametocyte viability inhibitors, primary screen, ATP luminescence, HTS. AID 743093, 2013. inhibition, % at 10.9 µM. 150,000 compounds, 0.065% hits. P. falciparum stage V gametocytes, 24 h;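 active = inhibition above the mean plus 3 SD of compounds within the control limits, set per campaign, cut at about 38% in these data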
# Wee1 stabilizer: Wee1 degradation inhibitors, primary screen, cell-based, HeLa, Wee1K328M-luciferase, luminescence | Wee1-like protein kinase (Homo sapiens), P30291 | HeLa Luc-Wee1K328M stability; 100% = proteasome inhibitor MG132 effect | reporter increase, % at 5 µM | 220,000 compounds, 1.2% hits;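 active = activation above the mean of all tested compounds plus 3 SD, set per screening run, cut at about 8.8% in these data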;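 also: cells exposed to compound for 20 h before luminescence read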
# m-calpain inh: inhibitors of pig calpain II, primary screen, biochemical, fluorogenic peptide substrate, 1536-well. purified calpain II, 30 min. inhibition, % at 16 µM. 220,000 compounds, 0.37% hits;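 active = inhibition above about 50%, limit read from the data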
# zVAD death inh: inhibitors of zVAD-triggered necroptosis, primary screen, L929 cells. L929 zVAD necroptosis rescue, ATP luminescence, 24 h; with zVAD 60 µM. viability rescue, % at 10 µM. 220,000 compounds, 0.38% hits. AID 1377, 2008;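 active = activation, scaled between plate controls, above about 75%, limit read from the data; inactive = activation under that limit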
# TNF death inh: inhibitors of TNF-alpha triggered necroptosis, primary screen, cell-based, Jurkat FADD-/-, single concentration; activation (protection from cell death), % at 10 µM; Jurkat FADD-/- TNF necroptosis rescue, ATP luminescence, 24 h; 0 = TNF only, 100 = no-TNF cells; 220,000 compounds, 0.068% hits;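 active = activation, meaning protection from cell death, of at least 50% relative to plate controls; inactive = activation below 50%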;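 also: necroptosis triggered by 40 ng/mL TNF-alpha added together with compound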
# Hits are given with their value; . = inactive; / = not tested or not shown; ! = not active in a repeat. Rows were chosen to be rich in hits. Some 2.1% of all compounds tested hit in one or more screens of this group.
SMILES,RBBP9 inh,Pf gamet viab,Wee1 stabilizer,m-calpain inh,zVAD death inh,TNF death inh
O=C1COc2cccnc2N1,.,.,9.4!,.,.,.
O=C(/C=C/c1ccco1)Nc1cccc(C(=O)Nc2ccccc2C(=O)O)c1,.,.,11,.,.,.
O=C(c1ccc(COc2ccccc2Cl)o1)N1N=C(C(F)F)CC1(O)C(F)F (stereo not drawn),.,.,10.6,.,.,.
CN(CCC(=O)Nc1ccc2c(c1)OCO2)Cc1ccccc1,.,/,10,.,.,.
Cc1ccccc1NC(=S)N(CCc1c(C)[nH]c2ccc(F)cc12)Cc1cccnc1,.,/,.,64,.,.
NS(=O)(=O)c1ccc(CCNC(=O)CCCCCNc2nc(=S)[nH]c3ccccc23)cc1,.,.,.,.,.,.
Cc1ccc(Cc2cnc(NC(=O)C3=NCCN3)s2)cc1,.,.,.,.,.,.
Cn1nc(C(=O)Nc2ccc(S(=O)(=O)N3CCCC3)cc2)ccc1=O,.,/,.,.,.,.
Cc1cccc(NC(=O)COc2ccc(Br)cc2/C=N/O)c1,.,.,9.4,.,.,.
CCOC(=O)c1cc(NC(=O)Nc2ccccn2)c(C)nc1C,.,.,.,.,.,.
CCN(CC)S(=O)(=O)c1cc(NS(=O)(=O)c2ccccc2)ccc1C,.,.,.,56,.,.
COc1ccccc1-n1cnnc1SCC(=O)Nc1cc(C(C)(C)C)nn1-c1ccccc1,.,.,.,.,105.3,.
COc1cccc(NC(=O)CSc2nc3c(sc4ccccc43)c(=O)n2CCN(C)C)c1,.,.,.,.,.,.
C/C(=N\Nc1cc(N2CCOCC2)ncn1)c1ccc(O)cc1,/,.,/,/,/,/
Cc1noc(C)c1COc1cccc(C(=O)OCC(=O)N2CC(=O)Nc3ccccc32)c1,.,.,18,.,.,.
Cc1ncsc1C(=O)Nc1nc2c(s1)CC(C)CC2 (stereo not drawn),.,/,9.6,.,.,.
Cc1ccc(CCN2CCN=C2Nc2ccccc2)cc1,/,.,/,/,/,/
CC[n+]1c(C)cc2c(sc3ccccc32)c1C,.,.,.,.,.,.
O=C(CCCCn1c(=O)c2ccccc2n(CC(=O)NC2CCCC2)c1=O)NCc1ccco1,.,.,.,68.4,.,.
O=C1CN(C(=O)COc2cccc(F)c2)c2ccccc2N1,.,.,.,.,.,.
O=C(c1cc2cc([N+](=O)[O-])ccc2s1)N1CCCCC1,.,.,.,55,.,.
COc1ccc(-n2c(C)nc3sc4c(c3c2=O)CCCC4)cc1,.,/,.,.,.,89
Cc1ccc(-c2cc(C(F)(F)F)n3ncc(C(=O)N4CCN(C)CC4)c3n2)cc1,.,.,9.2,.,.,.
CC(C)CNC(=O)NC(=O)COc1ncnc2sccc12,.,/,9.4,.,.,.
COc1ccc(-c2cc(C(=O)N3CCN(c4ccccc4)CC3)c3ccccc3n2)cc1,.,.,.,.,.,.
SMILES,RBBP9 inh,Pf gamet viab,Wee1 stabilizer,m-calpain inh,zVAD death inh,TNF death inh
COc1ccc(C(=O)C(OC(=O)c2ccc(C)c(NC(C)=O)c2)c2ccccc2)cc1 (stereo not drawn),.,/,.,.,.,.
Cc1ccc2ccc(C(Nc3cccc(C(F)(F)F)c3)c3cccnc3)c(O)c2n1 (stereo not drawn),.,39.0,.,.,.,.
Cc1ccc(S(=O)(=O)Cn2nnnc2CN2CCOCC2)cc1,.,.,11,.,.,.
CCOC(=O)C1CCN(CC(=O)c2c(C)[nH]c3ccccc23)CC1,.,/,.,.,.,.
Fc1ccccc1NC(=S)N/N=C/c1ccccc1Br,.,.,11,.,.,.
CCCCCn1c(SCCc2ccccc2)nc2c1c(=O)[nH]c(=O)n2C,.,.,.,.,.,.
CCOc1ccc2c(c1)S/C(=C\c1cccs1)C(=O)N2,.,.,9.0,.,.,.
Fc1ccccc1COc1ccc(Br)cc1CNCc1ccncc1,.,/,.,57.3,.,.
C/C(=N\NC(=O)c1nn(C)c(C)c1Br)c1cccc(NC(=O)c2ccoc2C)c1,.,.,9.8,.,.,.
CCCCN1C(=O)C(O)(CC(=O)c2c(C)n[nH]c2C)c2cc(Br)ccc21 (stereo not drawn),.,.,.,.,.,.
COc1cc(/C(C)=N/NC(=O)CN2CCN(S(=O)(=O)c3ccc(C)cc3)CC2)ccc1O,.,39,.,.,.,.
Cc1n[nH]c(C)c1C(=O)CC1(O)C(=O)N(CCc2ccccc2)c2ccc(Cl)cc21 (stereo not drawn),.,.,10,.,.,.
N=C(N)N=Nc1c(O)[nH]c2ccc(Br)cc12,.,.,.,.,.,.
COc1ccc(CNC2CC(=O)N(C)C2=O)cc1 (stereo not drawn),.,/,.,.,.,.
CC(C)Cc1cc(C(=O)N2CCCC(CCC(=O)N(C)CCc3ccccn3)C2)no1 (stereo not drawn),.,.,.,.,.,.
CC1(C)CC2(CCO1)OC(=O)CC2C(=O)Nc1c(Cl)cccc1Cl (stereo not drawn),.,.,.,.,.,.
O=C(Nc1cccc(-c2nc3ccccc3s2)c1)c1ccc2c(c1)OCO2,.,.,.,.,.,.
Cc1ccc(CC2SC(=O)NC2=O)cc1Cl (stereo not drawn),.,.,.,.,84,.
COc1ccc(/C=N/NC(=O)c2ccc3c(c2)OCO3)c(C(=O)O)c1OC,/,.,/,/,/,/
CC(O)c1c(OCc2ccccc2)ncnc1OCc1ccccc1 (stereo not drawn),.,/,.,.,.,.
CC(=O)Nc1ccc(S(=O)(=O)NCCOc2ccc(Cl)cc2C)cc1,.,.,.,.,.,.
CCOc1ccc(NC(=O)CN2CCN(CC(=O)Nc3cccc(F)c3)CC2)cc1,.,.,.,.,.,.
N#C/C(=C(/O)c1cccc(F)c1)c1nc2ccccc2s1,.,.,10,.,.,.
Cc1cccc(NC(=O)C2CCN(S(=O)(=O)c3cccc4nsnc34)CC2)n1,.,/,.,.,.,.
CC(C)[C@H](NC(=O)c1cccc(CN(Cc2ccccc2)C(=O)c2ccccc2)c1)C(=O)O,/,.,/,/,/,/
Cc1ccccc1-c1nnc(NC(=O)CSc2nc3ccccc3s2)s1,.,/,.,.,/,.
CCN(CC)C(=O)C(Cc1ccccc1)N1C(=O)c2ccccc2C1=O (stereo not drawn),.,.,.,.,.,.
CC1CCN(S(=O)(=O)c2ccc(N=NC3=C(O)CC(C)(C)CC3=O)cc2)CC1,.,44,.,.,.,.

# Screens as filed in PubChem BioAssay.
